Reference: ChEMBL document CHEMBL3244000, “Aromatic hydroxylation of beta-adrenergic antagonists. Formation of 4'- and 5'-hydroxy-1-(isopropylamino)-3-[2'-allyloxy)phenoxy]-2-propanol from oxprenolol” (J Med Chem, 1979)

What was measured:
[1] = Drug level in Sprague-Dawley rat urine treated with oxprenolol hydrochloride at 20 mg/kg, ip measured after 24 hrs by GC-CIMS analysis; type: ADME, organism-based; design: dose 20 mg/kg, route intraperitoneal; details: in vivo
In short: (§1)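 Six male Sprague-Dawley rats (120 g) were given oxprenolol hydrochloride ip at 20 mg/kg (4 mg/mL in sterile isotonic water). Urine was collected over 24 h in metabolic cages and pooled, then incubated overnight at 37 °C with 9200 units β-glucuronidase in pH 5.0 acetate buffer. Extract was methylated with diazomethane and TFA-derivatized. GC-CIMS monitored QM ions; isomer ratio was taken from the total ion current tracings.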

[2] = Drug level in Sprague-Dawley rat urine treated with oxprenolol hydrochloride at 20 mg/kg, ip measured after 24 hrs by GC-CIMS analysis in presence of beta-glucuronidase and CH2N2; type: ADME, organism-based; design: dose 20 mg/kg, route intraperitoneal; details: in vivo; in short: as §1

Compound	Drug excretion [1]	Drug excretion [2]
C=CCOc1cc(O)ccc1OCC(O)CNC(C)C (centres undefined)	metabolite_detected	–
C=CCOc1ccc(O)cc1OCC(O)CNC(C)C (centres undefined)	metabolite_detected	–
C=CCOc1cc(OC)ccc1OCC(O)CNC(C)C (centres undefined)	–	metabolite_detected
C=CCOc1ccc(OC)cc1OCC(O)CNC(C)C (centres undefined)	–	metabolite_detected
